Measurements as given in ChEMBL document CHEMBL4834419 (J Med Chem, 2021).
In brackets after ≈: the same amount, converted by molar mass.

What was measured:
[1] = biological target: T1, Retinoic acid receptor RXR-beta (Homo sapiens, UniProt P28702); assay: Agonist activity at human RXRbeta transfected in human HEK293T cells co-expressing pFR/pRL-Luc incubated for 14 to 16 hrs by hybrid reporter gene assay; format: cell-based
T1 sequence (P28702 whole entry): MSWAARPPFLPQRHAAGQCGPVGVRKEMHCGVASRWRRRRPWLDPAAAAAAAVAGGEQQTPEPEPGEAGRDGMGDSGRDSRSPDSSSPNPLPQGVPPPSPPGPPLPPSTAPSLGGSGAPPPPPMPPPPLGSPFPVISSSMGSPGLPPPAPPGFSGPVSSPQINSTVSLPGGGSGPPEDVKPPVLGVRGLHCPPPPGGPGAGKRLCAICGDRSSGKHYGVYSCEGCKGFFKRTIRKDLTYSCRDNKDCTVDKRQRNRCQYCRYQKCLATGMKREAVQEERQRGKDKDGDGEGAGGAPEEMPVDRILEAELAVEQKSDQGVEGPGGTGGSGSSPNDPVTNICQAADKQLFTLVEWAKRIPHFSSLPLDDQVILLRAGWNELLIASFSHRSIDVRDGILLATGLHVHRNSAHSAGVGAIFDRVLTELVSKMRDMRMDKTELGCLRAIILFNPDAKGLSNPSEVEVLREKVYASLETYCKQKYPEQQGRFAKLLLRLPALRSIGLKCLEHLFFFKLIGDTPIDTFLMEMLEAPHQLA

HepG2 = assay: Cytotoxicity against human HepG2 cells assessed as reduction in cell viability incubated for 48 hrs by WST-1 assay; conditions: HepG2, 48 h
[2] = Aqueous solubility of compound in pH 8 phosphate buffer incubated for 1 hr by HPLC analysis; format: physicochemical; conditions: phosphate buffer, pH 8
Method in brief: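 Solubility was measured with 3 mg compound in 2 mL 0.1 M phosphate buffer, pH 8, shaken 1 h at 37 °C. The mixture was pressed through a Uniprep filter and the dissolved compound in the filtrate quantified by HPLC against an external calibration; three independent experiments.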

[3] = Metabolic stability in Sprague-Dawley rat liver microsomes assessed as compound degradation at 10 uM incubated for 60 min by HPLC analysis; format: ADME; conditions: 1 h
Method in brief: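 Compound at 10 μM final in 0.1 M phosphate, pH 7.4, was preincubated 5 min at 37 °C with an NADPH-regenerating system. Sprague-Dawley rat liver microsomes were then added. Reactions were stopped with ice-cold methanol at 0, 15, 30 and 60 min and remaining compound quantified by HPLC against an external calibration. Controls: no NADPH, heat-inactivated microsomes. Three independent experiments.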

[4] = biological target: T2, Peroxisome proliferator-activated receptor gamma (Homo sapiens) (UniProt P37231); assay: Agonist activity against human PPARgamma in human HEK293T cells co-expressing pFR/pRL-Luc assessed as receptor activation at 10 uM incubated for 14 to 16 hrs by hybrid reporter gene assay relative to bexarotene; format: cell-based; conditions: filed as agonist, time 14-16 hrs
T2 sequence (whole entry): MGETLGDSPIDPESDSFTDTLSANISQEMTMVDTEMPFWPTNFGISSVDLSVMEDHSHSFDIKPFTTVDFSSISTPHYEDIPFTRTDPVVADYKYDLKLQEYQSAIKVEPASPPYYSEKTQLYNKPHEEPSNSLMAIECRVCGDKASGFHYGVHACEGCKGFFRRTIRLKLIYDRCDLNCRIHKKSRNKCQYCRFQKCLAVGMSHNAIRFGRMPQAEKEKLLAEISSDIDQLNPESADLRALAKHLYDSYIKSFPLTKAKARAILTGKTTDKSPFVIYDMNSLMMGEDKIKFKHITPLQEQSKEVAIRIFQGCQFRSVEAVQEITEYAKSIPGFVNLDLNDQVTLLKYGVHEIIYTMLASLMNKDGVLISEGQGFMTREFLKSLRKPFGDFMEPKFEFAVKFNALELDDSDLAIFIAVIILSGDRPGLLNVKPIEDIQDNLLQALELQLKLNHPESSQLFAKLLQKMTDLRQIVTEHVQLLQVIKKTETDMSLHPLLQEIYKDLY
Method in brief: (§1)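 Gal4 hybrid reporter assay in HEK293T cells, seeded 24 h before transfection (Lipofectamine LTX, Opti-MEM) with pFR-Luc, pRL-SV40 and pFA-CMV plasmid carrying the hinge region and LBD of the human receptor. After 5 h, compound added in 0.1% DMSO, with 0.1% DMSO alone as untreated control. Dual-Glo luciferase read after 14−16 h; firefly/renilla normalized; duplicates, ≥2 independent experiments.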

[5] = biological target: T3, Peroxisome proliferator-activated receptor delta (Homo sapiens) (UniProt Q03181); assay: Agonist activity against human PPARdelta in human HEK293T cells co-expressing pFR/pRL-Luc assessed as receptor activation at 10 uM incubated for 14 to 16 hrs by hybrid reporter gene assay relative to bexarotene; format: cell-based; conditions: filed as agonist, time 14-16 hrs; method in brief: as §1
T3 sequence (whole entry): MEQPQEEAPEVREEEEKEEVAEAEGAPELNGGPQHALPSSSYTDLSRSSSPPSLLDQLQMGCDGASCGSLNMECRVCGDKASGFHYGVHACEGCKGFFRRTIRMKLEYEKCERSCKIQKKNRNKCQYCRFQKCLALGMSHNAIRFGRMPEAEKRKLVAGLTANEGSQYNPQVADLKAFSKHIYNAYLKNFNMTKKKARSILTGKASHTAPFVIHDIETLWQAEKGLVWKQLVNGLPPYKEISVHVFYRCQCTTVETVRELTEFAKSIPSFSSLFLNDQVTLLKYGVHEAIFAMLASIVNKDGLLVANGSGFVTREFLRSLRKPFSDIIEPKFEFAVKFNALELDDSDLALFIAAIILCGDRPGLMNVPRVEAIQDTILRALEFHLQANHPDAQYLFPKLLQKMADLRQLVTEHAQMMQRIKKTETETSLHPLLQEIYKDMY

[6] = biological target: T4, Oxysterols receptor LXR-alpha (Homo sapiens) (UniProt Q13133); assay: Agonist activity against human LXRalpha in human HEK293T cells co-expressing pFR/pRL-Luc assessed as receptor activation at 10 uM incubated for 14 to 16 hrs by hybrid reporter gene assay relative to bexarotene; format: cell-based; conditions: filed as agonist, time 14-16 hrs; method in brief: as §1
T4 sequence (whole entry): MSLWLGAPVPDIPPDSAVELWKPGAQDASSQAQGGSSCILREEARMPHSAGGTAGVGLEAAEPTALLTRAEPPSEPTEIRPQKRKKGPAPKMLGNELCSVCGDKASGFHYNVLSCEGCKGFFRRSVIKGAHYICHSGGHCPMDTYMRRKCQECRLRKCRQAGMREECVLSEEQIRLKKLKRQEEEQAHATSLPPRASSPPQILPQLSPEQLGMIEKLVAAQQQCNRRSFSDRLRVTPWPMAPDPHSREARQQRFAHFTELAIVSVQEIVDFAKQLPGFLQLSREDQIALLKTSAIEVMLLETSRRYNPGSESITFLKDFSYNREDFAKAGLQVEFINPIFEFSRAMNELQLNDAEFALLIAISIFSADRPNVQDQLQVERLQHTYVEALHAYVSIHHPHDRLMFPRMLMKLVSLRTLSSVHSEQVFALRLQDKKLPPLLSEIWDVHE

O=C(O)CCCc1cc(-c2cc(Cl)cc(Cl)c2)n(-c2ccccc2)n1
EC50 [1]: 350 nM | IC50 (HepG2): > 100000 nM | solubility at 1 h [2]: 21 µg/mL (≈ 56 µM) | Stabilty [3]: Stable | Activity [4]: 2% | Activity [5]: 1% | Activity [6]: 1%
